Experimental data published in PubChem BioAssay.
Activity calls are given as the source filed them.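 Rule for the calls, unless noted: active = potentiation averaged over duplicate wells exceeding buffer-only control mean by more than 3 SD; inactive = the rest.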

System: not listed separately
Assay: thallium flux activation in parental CHO cells, counter-screen for KCNQ1 potentiator project (AID 493006;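 active = duplicate-averaged activation above buffer control mean plus 5 SD of those controls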)
Conditions: parental CHO-K1 cells, FluxOR thallium flux, at 10 µM; hits give high values
Procedure, shortened: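 Assay system: Untransfected host CHO-K1 cells with FluxOR thallium dye | Probe or stimulus: Potassium/thallium depolarization pulse | Schedule: Overnight 37 °C plating, 90 min RT dye, 20 min compound | Detection: Kinetic thallium-flux fluorescence | Read-out: Max-minus-min fluorescence over baseline, percent of buffer-to-R-L3 span | Benchmarks: Low control buffer, high control R-L3 activator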

**Q.** Which activation does the source give for Cc1ccc2nc(NC(=S)NC(=O)c3ccco3)sc2c1 here?
**A.** 360% (active)

**Q.** For Oc1c(Br)cc(Br)cc1C=Nc1cccnc1, which activation is on record?
**A.** 146% (active)

**Q.** Which activation does the source give for CCOC(=O)c1c(-c2ccccc2)csc1NC(=S)NC here?
**A.** 286% (active)

Molecular target: Potassium voltage-gated channel subfamily KQT member 1 (Homo sapiens) (UniProt P51787)
Sequence (P51787 whole entry, looked up): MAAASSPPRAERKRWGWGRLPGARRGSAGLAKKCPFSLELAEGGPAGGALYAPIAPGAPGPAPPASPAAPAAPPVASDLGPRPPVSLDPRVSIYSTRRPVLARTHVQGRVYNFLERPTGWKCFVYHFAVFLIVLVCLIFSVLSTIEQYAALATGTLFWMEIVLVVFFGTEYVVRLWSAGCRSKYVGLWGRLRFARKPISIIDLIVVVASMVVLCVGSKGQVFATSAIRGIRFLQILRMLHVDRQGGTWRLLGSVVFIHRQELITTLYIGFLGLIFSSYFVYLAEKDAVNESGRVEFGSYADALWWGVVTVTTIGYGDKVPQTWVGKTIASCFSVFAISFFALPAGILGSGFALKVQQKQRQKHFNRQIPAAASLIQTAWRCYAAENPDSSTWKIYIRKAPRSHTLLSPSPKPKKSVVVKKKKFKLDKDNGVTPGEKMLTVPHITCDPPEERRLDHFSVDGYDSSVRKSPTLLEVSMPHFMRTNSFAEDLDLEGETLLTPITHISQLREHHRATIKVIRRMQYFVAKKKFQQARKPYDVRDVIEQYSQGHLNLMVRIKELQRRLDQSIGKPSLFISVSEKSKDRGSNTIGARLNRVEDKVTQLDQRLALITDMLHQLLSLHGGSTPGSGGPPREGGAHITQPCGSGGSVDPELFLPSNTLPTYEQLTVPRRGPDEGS
Assay: KCNQ1 potassium channel potentiators, confirmation, FluxOR thallium flux, CHO cells, duplicates (AID 493007);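 for outcome: cells depolarized by a potassium plus thallium sulfate stimulus after compound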
Conditions: KCNQ1 cell line, FluxOR thallium flux fluorescence, at 10 µM; hits give high values, % of reference activator effect, buffer zero
Procedure, shortened: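 Material: KCNQ1-expressing CHO cell line; Incubation: FluxOR dye loading 90 min, compound exposure 20 min, room temperature; Detection: FluxOR Tl+ flux fluorescence, 10 s baseline plus 110 s recording; Read-out: percent activation between buffer and R-L3 responses; Control set: buffer-only wells as 0% and R-L3 activator as 100%; Replication: duplicate wells per compound.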

**Q.** For S=c1sc2c(Cl)ncnc2n1-c1ccccc1, which potentiation is on record?
**A.** 146% (active)

**Q.** With COCCCNc1nc2ccccc2nc1NS(=O)(=O)c1cccs1 as the molecule, how does the outcome read?
**A.** inactive

**Q.** For Oc1ccc(C[C@@H]2CNCCN2CCc2cc(C(F)(F)F)cc(C(F)(F)F)c2)cc1, which outcome is on record?
**A.** inactive

**Q.** With COc1ccc(-c2nc3ccc(C(=O)NCC(OC)OC)cc3nc2-c2ccc(OC)c(OC)c2)cc1OC as the molecule, how does the outcome read?
**A.** inactive

**Q.** With CCCCNC(=S)NNC(=O)c1nn(C)c(C)c1Cl as the molecule, how does the outcome read?
**A.** inactive

**Q.** With O=C(NCCCn1ccnc1)c1cc(C2CC2)on1 as the molecule, how does the outcome read?
**A.** inactive

**Q.** For O=[N+]([O-])c1ccc(/C([O-])=C(/C(=S)NCc2ccco2)[n+]2ccccc2)cc1, which outcome is on record?
**A.** inactive

**Q.** With Cc1c(N2C(=O)/C(=C\c3ccccc3O)SC2=S)c(=O)n(-c2ccccc2)n1C as the molecule, how does the potentiation read?
**A.** 200% (active)

**Q.** With COc1ccc(NC(=O)CC2C(=O)NCCN2C(=O)Nc2ccc(C(F)(F)F)cc2)cc1 (stereo unspecified) as the molecule, how does the outcome read?
**A.** inactive

**Q.** Which outcome does the source give for CCOc1ccc(C(C#N)N2CCOCC2)cc1OC (stereo unspecified) here?
**A.** inactive

**Q.** For CCOc1ccc(/C=C2/SC(=O)NC2=S)cc1, which potentiation is on record?
**A.** 138% (active)

**Q.** Which potentiation does the source give for Cc1ccc(-n2c(=S)[nH]c3sc4c(c3c2=O)CCC4)cc1 here?
**A.** 42.5% (active)

**Q.** For C/C(CCc1oc2c(Br)cc(Br)cc2c1-c1ccc(C)o1)=N\O, which outcome is on record?
**A.** inactive

**Q.** For Cn1c(=NC(=O)c2ccco2)sc2cccc(F)c21, which outcome is on record?
**A.** inactive

**Q.** Which outcome does the source give for CC(=O)NC(CC(=O)O)C(=O)O (stereo unspecified) here?
**A.** inactive

**Q.** With O=c1c2ccccc2nc(-c2ccc(Cl)c(Cl)c2)n1O as the molecule, how does the potentiation read?
**A.** 244% (active)

**Q.** Which outcome does the source give for Cc1c(Cl)cccc1NC(=O)Cn1c(CCC(=O)O)ccc1-c1ccccc1 here?
**A.** inactive

**Q.** Which outcome does the source give for COc1cccc(OC)c1C(=O)Nc1cccc(-c2ccc3nncn3n2)c1 here?
**A.** inactive

**Q.** For CC1(N2CCCCC2)CC2(O)C(=[N+]1[O-])CCC/C2=N\O (stereo unspecified), which outcome is on record?
**A.** inactive

**Q.** With Cc1cccc(OCC(=O)O/N=C(\N)c2ccc(Cl)cc2)c1 as the molecule, how does the outcome read?
**A.** inactive

**Q.** Which potentiation does the source give for O=C(Nc1nnc(-c2ccc3c(c2)CCCC3)o1)c1c(F)cccc1F here?
**A.** 25% (active)

**Q.** Which potentiation does the source give for CCn1ncc(Cl)c1C(=O)NC(=S)Nc1ccccc1Br here?
**A.** 200% (active)

**Q.** For CCN1c2ccccc2-c2nc3ccccc3n2C1c1cccnc1 (stereo unspecified), which outcome is on record?
**A.** inactive

**Q.** For COc1ccc(-n2c(NCCN(C)C)nc3sc4c(c3c2=O)CCCCC4)cc1, which outcome is on record?
**A.** inactive

**Q.** Which outcome does the source give for COC(=O)c1cccc(NC(=O)CSc2nncn2-c2ccccn2)c1 here?
**A.** inactive

**Q.** Which potentiation does the source give for COc1ccc(NC(=S)NC(=O)c2csnn2)cc1 here?
**A.** 71% (active)

**Q.** For O=C1CN(c2nc(-c3cccs3)nc3sc4c(c23)CCCC4)CCN1, which potentiation is on record?
**A.** 415% (active)

**Q.** With O=C(NC(=S)NCCC1=CCCCC1)c1ccco1 as the molecule, how does the potentiation read?
**A.** 97% (active)

**Q.** With CCC(Cc1ccccc1)n1c(=S)[nH]c2ccccc2c1=O (stereo unspecified) as the molecule, how does the potentiation read?
**A.** 19% (active)

**Q.** For C/C(=N\NC(=O)C1COc2ccccc2O1)c1ccc(N2CCOCC2)cc1 (stereo unspecified), which outcome is on record?
**A.** inactive

**Q.** For O=C(NNC(=O)c1ccc2ccccc2c1O)c1cccs1, which outcome is on record?
**A.** inactive

**Q.** With COc1cccc2sc(N(CCCN(C)C)C(=O)CCS(=O)(=O)c3ccccc3)nc12 as the molecule, how does the outcome read?
**A.** inactive

**Q.** With CC(C)NC(=O)/C(=C/c1cn(-c2ccccc2)nc1-c1cccc([N+](=O)[O-])c1)NC(=O)c1ccccc1 as the molecule, how does the outcome read?
**A.** inactive

**Q.** For CCCNC(=O)C(=O)N/N=C/c1cccs1, which potentiation is on record?
**A.** 24.5% (active)

**Q.** For Cc1ccc(NC(=O)C(=O)NNC(=O)c2ccccc2C)cc1Cl, which potentiation is on record?
**A.** 112% (active)

**Q.** For CCOC(=O)C1=NN(C(=O)c2ccccc2)C(O)(c2ccc(C)cc2)C1 (stereo unspecified), which potentiation is on record?
**A.** 49.5% (active)

**Q.** For Cc1ccc2nc(NC(=S)NC(=O)c3ccco3)sc2c1, which potentiation is on record?
**A.** 138% (active)

**Q.** Which potentiation does the source give for Oc1c(Br)cc(Br)cc1C=Nc1cccnc1 here?
**A.** 48% (active)

**Q.** With CCOC(=O)c1c(-c2ccccc2)csc1NC(=S)NC as the molecule, how does the potentiation read?
**A.** 130% (active)

Molecular target: Potassium voltage-gated channel subfamily KQT member 2 (Rattus norvegicus) (UniProt O88943)
Sequence (O88943 whole entry, looked up): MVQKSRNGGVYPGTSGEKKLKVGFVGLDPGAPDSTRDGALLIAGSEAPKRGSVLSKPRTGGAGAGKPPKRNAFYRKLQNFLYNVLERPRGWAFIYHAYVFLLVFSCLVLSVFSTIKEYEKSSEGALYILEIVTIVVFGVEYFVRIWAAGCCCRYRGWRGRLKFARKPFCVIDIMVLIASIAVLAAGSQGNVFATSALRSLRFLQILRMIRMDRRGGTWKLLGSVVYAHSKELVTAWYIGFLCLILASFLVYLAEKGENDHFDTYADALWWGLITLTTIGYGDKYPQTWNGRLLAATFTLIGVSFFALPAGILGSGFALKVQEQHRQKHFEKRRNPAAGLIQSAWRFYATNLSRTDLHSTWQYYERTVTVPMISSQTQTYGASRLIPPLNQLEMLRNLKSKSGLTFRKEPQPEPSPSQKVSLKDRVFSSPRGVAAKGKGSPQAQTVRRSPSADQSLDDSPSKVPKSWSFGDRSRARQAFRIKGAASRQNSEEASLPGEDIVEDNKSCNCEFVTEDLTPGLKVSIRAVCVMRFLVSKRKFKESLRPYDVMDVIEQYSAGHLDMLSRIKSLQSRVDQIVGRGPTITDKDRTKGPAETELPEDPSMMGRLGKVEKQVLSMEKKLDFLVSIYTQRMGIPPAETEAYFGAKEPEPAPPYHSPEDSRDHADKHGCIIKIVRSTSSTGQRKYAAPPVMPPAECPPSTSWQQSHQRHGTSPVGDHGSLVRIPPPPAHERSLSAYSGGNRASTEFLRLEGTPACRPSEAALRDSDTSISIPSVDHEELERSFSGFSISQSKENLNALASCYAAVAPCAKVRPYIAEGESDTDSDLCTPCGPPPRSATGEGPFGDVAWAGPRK
Assay: rat KCNQ2 channel potentiation, selectivity assay for KCNQ1 potentiator project, KCNQ2-CHO-K1 cells (AID 493009;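 active = mean duplicate potentiation above the buffer control mean plus 5 SD of buffer wells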;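 note: assay conditions were tuned for KCNQ1 rather than KCNQ2 modulators; signal is max minus min fluorescence divided by baseline after thallium stimulus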)
Conditions: FluxOR thallium flux fluorescence, at 10 µM; hits give high values, scaled: buffer 0, activator control 100

**Q.** Which potentiation does the source give for S=c1sc2c(Cl)ncnc2n1-c1ccccc1 here?
**A.** 364% (active)

**Q.** Which outcome does the source give for COCCCNc1nc2ccccc2nc1NS(=O)(=O)c1cccs1 here?
**A.** inactive

**Q.** With Oc1ccc(C[C@@H]2CNCCN2CCc2cc(C(F)(F)F)cc(C(F)(F)F)c2)cc1 as the molecule, how does the outcome read?
**A.** inactive

**Q.** With COc1ccc(-c2nc3ccc(C(=O)NCC(OC)OC)cc3nc2-c2ccc(OC)c(OC)c2)cc1OC as the molecule, how does the outcome read?
**A.** inactive

**Q.** Which outcome does the source give for CCCCNC(=S)NNC(=O)c1nn(C)c(C)c1Cl here?
**A.** inactive

**Q.** For O=C(NCCCn1ccnc1)c1cc(C2CC2)on1, which outcome is on record?
**A.** inactive

**Q.** For O=[N+]([O-])c1ccc(/C([O-])=C(/C(=S)NCc2ccco2)[n+]2ccccc2)cc1, which outcome is on record?
**A.** inactive

**Q.** With Cc1c(N2C(=O)/C(=C\c3ccccc3O)SC2=S)c(=O)n(-c2ccccc2)n1C as the molecule, how does the potentiation read?
**A.** 392% (active)

**Q.** For COc1ccc(NC(=O)CC2C(=O)NCCN2C(=O)Nc2ccc(C(F)(F)F)cc2)cc1 (stereo unspecified), which outcome is on record?
**A.** inactive

**Q.** Which outcome does the source give for CCOc1ccc(C(C#N)N2CCOCC2)cc1OC (stereo unspecified) here?
**A.** inactive

**Q.** With CCOc1ccc(/C=C2/SC(=O)NC2=S)cc1 as the molecule, how does the potentiation read?
**A.** 379% (active)

**Q.** Which potentiation does the source give for Cc1ccc(-n2c(=S)[nH]c3sc4c(c3c2=O)CCC4)cc1 here?
**A.** 176% (active)

**Q.** With C/C(CCc1oc2c(Br)cc(Br)cc2c1-c1ccc(C)o1)=N\O as the molecule, how does the outcome read?
**A.** inactive

**Q.** For Cn1c(=NC(=O)c2ccco2)sc2cccc(F)c21, which outcome is on record?
**A.** inactive

**Q.** Which outcome does the source give for CC(=O)NC(CC(=O)O)C(=O)O (stereo unspecified) here?
**A.** inactive

**Q.** For O=c1c2ccccc2nc(-c2ccc(Cl)c(Cl)c2)n1O, which potentiation is on record?
**A.** 558% (active)

**Q.** Which outcome does the source give for Cc1c(Cl)cccc1NC(=O)Cn1c(CCC(=O)O)ccc1-c1ccccc1 here?
**A.** inactive

**Q.** With COc1cccc(OC)c1C(=O)Nc1cccc(-c2ccc3nncn3n2)c1 as the molecule, how does the outcome read?
**A.** inactive

**Q.** With CC1(N2CCCCC2)CC2(O)C(=[N+]1[O-])CCC/C2=N\O (stereo unspecified) as the molecule, how does the outcome read?
**A.** inactive

**Q.** Which outcome does the source give for Cc1cccc(OCC(=O)O/N=C(\N)c2ccc(Cl)cc2)c1 here?
**A.** inactive

**Q.** For O=C(Nc1nnc(-c2ccc3c(c2)CCCC3)o1)c1c(F)cccc1F, which potentiation is on record?
**A.** 182% (active)

**Q.** With CCn1ncc(Cl)c1C(=O)NC(=S)Nc1ccccc1Br as the molecule, how does the potentiation read?
**A.** 340% (active)

**Q.** With CCN1c2ccccc2-c2nc3ccccc3n2C1c1cccnc1 (stereo unspecified) as the molecule, how does the outcome read?
**A.** inactive

**Q.** For COc1ccc(-n2c(NCCN(C)C)nc3sc4c(c3c2=O)CCCCC4)cc1, which outcome is on record?
**A.** inactive

**Q.** For COC(=O)c1cccc(NC(=O)CSc2nncn2-c2ccccn2)c1, which outcome is on record?
**A.** inactive

**Q.** Which potentiation does the source give for COc1ccc(NC(=S)NC(=O)c2csnn2)cc1 here?
**A.** 282% (active)

**Q.** With O=C1CN(c2nc(-c3cccs3)nc3sc4c(c23)CCCC4)CCN1 as the molecule, how does the potentiation read?
**A.** 492% (active)

**Q.** For O=C(NC(=S)NCCC1=CCCCC1)c1ccco1, which potentiation is on record?
**A.** 315% (active)

**Q.** Which outcome does the source give for CCC(Cc1ccccc1)n1c(=S)[nH]c2ccccc2c1=O (stereo unspecified) here?
**A.** inactive

**Q.** For C/C(=N\NC(=O)C1COc2ccccc2O1)c1ccc(N2CCOCC2)cc1 (stereo unspecified), which outcome is on record?
**A.** inactive

**Q.** With O=C(NNC(=O)c1ccc2ccccc2c1O)c1cccs1 as the molecule, how does the outcome read?
**A.** inactive

**Q.** For COc1cccc2sc(N(CCCN(C)C)C(=O)CCS(=O)(=O)c3ccccc3)nc12, which outcome is on record?
**A.** inactive

**Q.** Which outcome does the source give for CC(C)NC(=O)/C(=C/c1cn(-c2ccccc2)nc1-c1cccc([N+](=O)[O-])c1)NC(=O)c1ccccc1 here?
**A.** inactive

**Q.** For CCCNC(=O)C(=O)N/N=C/c1cccs1, which outcome is on record?
**A.** inactive

**Q.** With Cc1ccc(NC(=O)C(=O)NNC(=O)c2ccccc2C)cc1Cl as the molecule, how does the potentiation read?
**A.** 400% (active)

**Q.** With CCOC(=O)C1=NN(C(=O)c2ccccc2)C(O)(c2ccc(C)cc2)C1 (stereo unspecified) as the molecule, how does the potentiation read?
**A.** 216% (active)

**Q.** Which potentiation does the source give for Cc1ccc2nc(NC(=S)NC(=O)c3ccco3)sc2c1 here?
**A.** 325% (active)

**Q.** Which outcome does the source give for Oc1c(Br)cc(Br)cc1C=Nc1cccnc1 here?
**A.** inactive

**Q.** Which potentiation does the source give for CCOC(=O)c1c(-c2ccccc2)csc1NC(=S)NC here?
**A.** 324% (active)
